# Results from different studies.
# Compare with care: the assays were run in different laboratories.
# Target: Dual specificity tyrosine-phosphorylation-regulated kinase 2 (DYRK2, Homo sapiens, UniProt Q92630)
# Sequence (Q92630 1-601, as in one of the studies): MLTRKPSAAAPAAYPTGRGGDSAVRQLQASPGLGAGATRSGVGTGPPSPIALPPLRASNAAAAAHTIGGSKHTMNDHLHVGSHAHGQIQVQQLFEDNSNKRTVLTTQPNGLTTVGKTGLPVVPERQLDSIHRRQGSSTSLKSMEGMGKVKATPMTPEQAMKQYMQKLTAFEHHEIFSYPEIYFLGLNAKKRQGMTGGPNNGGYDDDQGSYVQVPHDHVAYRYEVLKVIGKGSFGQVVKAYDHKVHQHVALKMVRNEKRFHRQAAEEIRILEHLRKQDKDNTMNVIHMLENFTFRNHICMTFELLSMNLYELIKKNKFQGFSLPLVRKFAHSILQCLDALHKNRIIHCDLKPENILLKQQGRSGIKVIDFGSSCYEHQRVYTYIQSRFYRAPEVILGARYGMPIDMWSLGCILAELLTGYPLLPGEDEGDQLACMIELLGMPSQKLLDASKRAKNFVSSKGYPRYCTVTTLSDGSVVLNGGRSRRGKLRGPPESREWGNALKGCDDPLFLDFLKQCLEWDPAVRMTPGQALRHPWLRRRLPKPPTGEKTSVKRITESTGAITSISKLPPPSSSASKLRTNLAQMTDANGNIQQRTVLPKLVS
SMILES,assay,setting,endpoint,result
Cc1ccc(Nc2nccc(N(C)c3ccc4c(C)n(C)nc4c3)n2)cc1S(N)(=O)=O,"enzyme activity, inhibitor",0.3 µM,inhibition,-8%
O=C(O)c1ccc2c(c1)nc(NCCc1ccccc1)c1ncncc12,"enzyme activity, inhibitor, radiometric",1 µM,remaining activity,45%
CCCCN(CCCC)C(=O)CN1C[C@@H](c2cc(OC)c3c(c2)OCO3)[C@H](C(=O)O)[C@H]1CC(C)(C)CCC,"cell-free assay, competition with immobilised ligand",1 µM,remaining binding,82.9%
O=C(O)c1ccc2c(c1)nc(NCc1ccccc1)c1ncncc12,"enzyme activity, inhibitor, radiometric",1 µM,remaining activity,37%
Cn1cnc(Br)c1C1=CN(c2ncnc3[nH]cnc23)CCS1,"enzyme activity, inhibitor, radiometric",2 µM,inhibition,98.3%
CCN(CC)CCNC(=O)c1c(C)[nH]c(/C=C2\C(=O)Nc3ccc(F)cc32)c1C,"enzyme activity, inhibitor",10 µM,inhibition,36%
Cc1ccc(NC(=O)c2ccc(CN3CCN(C)CC3)cc2)cc1Nc1nc(-c2cccnc2)cs1,cell-free assay,0.5 µM,remaining signal,109%
O=C(N1CCS(=O)(=O)CC1)N1C[C@H](c2ccc(OC(F)(F)F)cc2)C[C@H](c2nc(C3CC3)no2)C1,"cell-free assay, competition with immobilised ligand",1 µM,remaining binding,100%
O=C(O)c1ccc2c(c1)nc(NCc1ccccc1)c1ccncc12,"enzyme activity, inhibitor, radiometric",1 µM,remaining activity,27%
O=C(O)[C@H]1[C@H](Cn2nnc3ccccc3c2=O)CC[C@@H]1C(=O)c1ccc(OCCC2CCOCC2)cc1,"cell-free assay, competition with immobilised ligand",1 µM,remaining binding,93%
O=C(O)c1ccc2c(c1)nc(Nc1ccc3ccccc3c1)c1ncncc12,"enzyme activity, inhibitor, radiometric",1 µM,remaining activity,1%
Cc1cc(NC(=O)c2cccc3cc(-c4cccc5[nH]nc(N)c45)ccc23)ccc1F,"enzyme activity, inhibitor",0.1 µM,activity vs control,98%
NS(=O)(=O)c1cc(NC(=O)C2(c3ccccc3Cl)CC2)ccc1Oc1cccc(Cl)c1,"cell-free assay, competition with immobilised ligand",1 µM,remaining binding,81%
COc1cccc(CCNc2nc3cc(C(=O)O)ccc3c3cncnc23)c1,"enzyme activity, inhibitor, radiometric",1 µM,remaining activity,59%
N#CCCc1ccc2c(c1)-c1[nH]c3ccc([N+](=O)[O-])cc3c1CC(=O)N2,cell-free assay,0.5 µM,remaining signal,46.8%
CNCc1ccccc1-c1csc([C@H](C)Nc2nc(C)nc3cc(OC)c(OC)cc23)c1,"cell-free assay, competition with immobilised ligand",1 µM,remaining binding,96%
CN1CC(Oc2cnc(C#N)cc2-c2ccn3nc(NC(=O)C4CC4)cc3c2)C1,"enzyme activity, inhibitor",1 µM,inhibition,3%
O=C(O)c1ccc2c(c1)nc(Nc1ccc(F)c(Cl)c1)c1ncncc12,"enzyme activity, inhibitor, radiometric",1 µM,remaining activity,41%
CSc1cccnc1N1CCN(Cc2nc3ccccc3[nH]2)CC1,"cell-free assay, competition with immobilised ligand",1 µM,remaining binding,81%
